Source: PubChem BioAssay
FXIIa inh = inhibitors of human coagulation factor XIIa; P00748; purified FXIIa, Boc-QGR-AMC fluorogenic substrate, 2 h; inhibition, % at 5 µM; 0.3% of 220,000 active; AID 800; in the data active = inhibition above about 40%
FXIa inh = blocks human coagulation factor XIa protease activity | P03951 | purified FXIa, Boc-Glu-Ala-Arg-AMC fluorogenic substrate | inhibition, % at 5 µM | 0.14% of 220,000 active | AID 798;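 active = inhibition of at least 40%; inactive = inhibition below 40%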;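 also: fluorescence of freed AMC excited at 355 nm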
Target sequence (P03951 19-387 limits assumed): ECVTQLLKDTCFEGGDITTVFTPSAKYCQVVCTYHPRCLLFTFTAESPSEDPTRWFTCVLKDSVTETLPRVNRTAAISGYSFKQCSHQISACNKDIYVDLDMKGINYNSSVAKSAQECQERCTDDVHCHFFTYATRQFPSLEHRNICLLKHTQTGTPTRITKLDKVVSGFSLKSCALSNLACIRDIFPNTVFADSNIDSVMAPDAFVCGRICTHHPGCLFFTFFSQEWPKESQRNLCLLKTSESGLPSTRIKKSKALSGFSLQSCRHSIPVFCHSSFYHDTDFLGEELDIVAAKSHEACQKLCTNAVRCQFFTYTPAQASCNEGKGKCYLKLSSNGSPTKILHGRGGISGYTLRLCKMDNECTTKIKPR
Target sequence (P03951 388-625 limits assumed): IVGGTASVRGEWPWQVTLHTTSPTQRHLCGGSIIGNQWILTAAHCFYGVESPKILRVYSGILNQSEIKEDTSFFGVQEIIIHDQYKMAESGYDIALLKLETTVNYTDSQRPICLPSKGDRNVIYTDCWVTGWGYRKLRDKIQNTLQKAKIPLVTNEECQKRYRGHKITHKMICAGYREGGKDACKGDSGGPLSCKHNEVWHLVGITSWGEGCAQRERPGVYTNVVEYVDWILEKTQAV
Wee1 degr inh = blocks degradation of human Wee1 kinase; HeLa Luc-Wee1K328M stability, luciferase luminescence; 100% = proteasome inhibitor MG132 effect; P30291; reporter increase, % at 5 µM; 1.2% of 220,000 active;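 active = activation above the mean of all tested compounds plus 3 SD, set per screening run, cut at about 8.8% in these data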;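 also: cells exposed to compound for 20 h before luminescence read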
hK5 inh = kallikrein 5 (human) inhibition; Q9Y337; recombinant hK5, fluorogenic AMC substrate cleavage; inhibition, % at 5 µM; 0.59% of 210,000 active;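 active = inhibition of 40% or more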
thrombin 1536 = inhibitors of human thrombin; 0.26% of 220,000 active; alpha-thrombin, Boc-VPR-AMC fluorogenic substrate cleavage; P00734; inhibition, % at 5 µM;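 active = inhibition at or above 40%; inactive = inhibition below 40%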
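Assay system: human alpha-thrombin enzyme. Reagent: Boc-VPR-AMC substrate, 15 µM final. Compound dosing: one concentration per compound, 5 µM, with 0.2% DMSO. Incubation: room-temperature reaction. Technique: AMC fluorescence, 355/460 nm. Measure: % inhibition relative to enzyme controls and enzyme-free blanks.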
Wee1 degr conf = confirmation of human Wee1 degradation inhibitors; shares compounds with Wee1 degr inh; HeLa Luc-Wee1K328M degradation, luminescence; vehicle 0%, proteasome-blocked wells 100%; activation, % at 5 µM; 4% of 1,100 active; AID 1410; in the data active = activation above about 8.9%
Numbers stand for hits; 0 = inactive; - = not tested or not shown. In the library only some 2.2% were active in any assay of this set; here they are far more common.

SMILES | FXIIa inh | FXIa inh | Wee1 degr inh | hK5 inh | thrombin 1536 | others
CCCCNC(=O)C1CCCN(S(=O)(=O)c2c(C)noc2/C=C/c2cccs2)C1 (stereo not given) | 0 | 0 | 0 | 0 | 0
CCN(CC)c1ccc(C(=O)Nc2cccc(F)c2)cc1 | 0 | 0 | 13.9 | 0 | 0 | Wee1 degr conf=0
Cc1ccc(C(=O)NC2=NCCS2)cc1 | 0 | 0 | 16 | 0 | 0 | Wee1 degr conf=0
COc1ccc(OCCC(=O)N2CCOCC2)cc1 | 0 | 0 | 12 | 0 | 0 | Wee1 degr conf=0
Cc1nn(-c2ccc(Cl)cc2)c(NC(=O)C(C)C)c(-c2ccccc2)c1=O | 0 | 0 | 0 | 0 | 0
COc1ccc(/C=C(/NC(=O)c2cccc([N+](=O)[O-])c2)C(=O)O)cc1OC | 0 | 0 | 0 | 0 | 0
CC1(C)CC(=O)C(C(c2ccncc2)C2C(=O)CC(C)(C)CC2=O)C(=O)C1 | - | - | 13.4 | - | - | Wee1 degr conf=0
CCSc1nnc(NC(=O)COc2ccccc2[N+](=O)[O-])s1 | 0 | 0 | 0 | 0 | 0
CCCCOC(=O)CCc1c(C)n[nH]c1C | 0 | 0 | 12 | 0 | 0 | Wee1 degr conf=0
Cc1cccc(-n2cc(-c3ccccc3)c3c(NN4CCOCC4)ncnc32)c1 | 0 | 0 | 24 | 0 | 0 | Wee1 degr conf=0
COc1ccc(C)cc1S(=O)(=O)Nc1ccncc1 | 0 | 0 | 0 | 0 | 0
Cc1ccc(-c2cc(C(F)(F)F)c(C#N)c(=O)[nH]2)cc1 | 0 | 0 | 0 | 0 | 0
O=C(CCNc1ccc(Br)cc1)c1cccc([N+](=O)[O-])c1 | 0 | 0 | 0 | - | 0
COc1ccc(CN(Cc2cccn2C)S(=O)(=O)c2ccc(F)cc2)cc1 | 0 | 0 | 11 | 0 | 0 | Wee1 degr conf=0
CCOc1ccccc1N1CC(O)=C(c2nc3ccccc3s2)C1=N | 0 | 0 | 10 | 0 | 0
COc1ccccc1CC(=O)Nc1ccc(-c2noc(COc3cccc(C)c3C)n2)cc1 | 0 | 0 | 11 | 0 | 0 | Wee1 degr conf=0
COC(=O)c1ccc(C2NC(=O)c3c(sc(C)c3C)N2)cc1 (stereo not given) | 0 | 0 | 0 | 0 | 0
COc1ccc(-n2cc(CNCC3CC(=O)N(C4CC4)C3)c(-c3ccccc3Cl)n2)cc1 (stereo not given) | 0 | 0 | 0 | 0 | 0
N/C(=N\OC(=O)c1ccco1)c1ccccc1 | 0 | 0 | 0 | 0 | 0
Cc1ccc2nc(-c3ccc(NC(=O)c4ccco4)cc3)[nH]c2c1 | 0 | 0 | 29 | 0 | 0 | Wee1 degr conf=0
CCOc1ccc(Cn2ccnc2)cc1[N+](=O)[O-] | 0 | 0 | 16.0 | 114.8 | 0 | Wee1 degr conf=0
CN(C(=O)c1ccccc1)c1nc2ccccc2s1 | 0 | 0 | 13 | 0 | 0 | Wee1 degr conf=0
COc1ccc(C(=O)N(c2ccc(OC)cc2)S(=O)(=O)c2cccs2)cc1 | 0 | 0 | 0 | 0 | 0
CC(/C=C/C=C/c1ccccc1)=N/NC(=O)c1ccc2c(c1)OCCO2 | 0 | 0 | 11.3 | 0 | 0 | Wee1 degr conf=0
CCCCCOC(=O)CSc1nnc(-c2cc(OC)c(OC)c(OC)c2)o1 | 0 | 0 | 9.0 | 0 | 0
SMILES | FXIIa inh | FXIa inh | Wee1 degr inh | hK5 inh | thrombin 1536 | others
COCCNC(=O)c1cc(-c2cccc(OC)c2)on1 | 0 | 0 | 0 | 0 | 0
C#CCN(CC=C)C(=O)CCc1nnc(COc2ccccc2)o1 | 0 | 0 | 15.6 | 0 | 0 | Wee1 degr conf=0
N/C(=N\OC(=O)Cc1ccc(Cl)cc1)c1ccncc1 | 0 | 0 | 8.9 | 0 | 0
Cc1cc(C)n2nc(C(=O)Nc3cccnc3)nc2n1 | 0 | 0 | 13 | 0 | 0 | Wee1 degr conf=0
CC(OC(=O)CCCCCN=C1NS(=O)(=O)c2ccccc21)C(=O)Nc1cc(Cl)cc(Cl)c1 (stereo not given) | 0 | 0 | 0 | 0 | 0
CCOc1cc(NC(=S)NCCCN2CCOCC2)c(OCC)cc1NC(=O)c1ccccc1 | 0 | 0 | 0 | - | 0
CC(=O)N1CCN(c2ccc(NC(=O)c3ccc(N4CCCC4)c([N+](=O)[O-])c3)cc2Cl)CC1 | 0 | 0 | 0 | 0 | 0
CN(C)CCNC(=O)COc1ccc(Cl)cc1Cl | 0 | 0 | 0 | 0 | 0
Cn1c(C(=O)N2CCCC(C(=O)NCCc3ccccc3)C2)cc2sccc21 (stereo not given) | 0 | 0 | 0 | 0 | 0
CCOC(=O)CSc1nc(-c2ccncc2)ccc1C#N | 0 | 0 | 14 | 0 | 0 | Wee1 degr conf=0
Nc1c(C(=O)Nc2ccccc2F)sc2nc(-c3cccnc3)ccc12 | 0 | 0 | 0 | 0 | 0
CC(C)N(Cc1ccccc1)C(=O)CSc1nccn1C | 0 | 0 | 12 | 0 | 0 | Wee1 degr conf=0
CC1(C)CC(=O)C2=C(C1)N(Cc1ccccc1)C(=O)C2(NC(=O)C(C)(C)C)C(F)(F)F (stereo not given) | 0 | 0 | 0 | 53.4 | 0
O=C(CSC1=NCCN1)C1COc2ccccc2O1 (stereo not given) | 0 | 0 | 12.4 | 0 | 0 | Wee1 degr conf=0
CC(C)c1ccc(/C=N/NC(=O)c2cccc(Cl)c2)cc1 | 0 | 0 | 13.5 | 0 | 0 | Wee1 degr conf=0
CC1(C)Oc2ccc(NC(=O)c3ccco3)cc2O1 | 0 | 0 | 12.9 | 0 | 0 | Wee1 degr conf=0
COc1cc(/C=N/NC(=O)c2ccc(CSc3nncn3C)cc2)cc(OC)c1O | 0 | 0 | 11 | 0 | 0 | Wee1 degr conf=0
CC(Cc1cccnc1)NC(=O)CCc1nnc(-c2ccccc2)o1 (stereo not given) | 0 | 0 | 18.9 | 0 | 0 | Wee1 degr conf=0
CC(C)(C)c1ccc(OCc2ccc(C(=O)N3CCOCC3)o2)cc1 | 0 | 0 | 13.3 | 0 | 0 | Wee1 degr conf=0
O=C(COC(=O)c1ccc(S(=O)(=O)N2CCCC2)cc1)NCc1cccs1 | 0 | 0 | 0 | 0 | 0
Cc1c(NC(=S)NC(=O)C(C)(C)C)cccc1[N+](=O)[O-] | 0 | 0 | 0 | 0 | 0
O=C(OCC1OC(n2cnc3c(N(C(=O)c4ccccc4)C(=O)c4ccccc4)ncnc32)C(O)C1F)c1ccccc1 (stereo not given) | 0 | 0 | 11 | 0 | 0 | Wee1 degr conf=0
CCN1CC(CNCc2cn(-c3ccc(OC)cc3)nc2-c2ccccc2Cl)CC1=O (stereo not given) | 0 | 0 | 24 | - | 0 | Wee1 degr conf=0
O=C1NN(c2ccccc2)C(=O)/C1=C\c1cccc(OC(=O)c2cccs2)c1 | 0 | 49 | 0 | 0 | 0
COCCSc1nnc(NC(=O)c2ccc(NC(C)=O)cc2)s1 | 0 | 0 | 14 | 0 | 0 | Wee1 degr conf=0
SMILES | FXIIa inh | FXIa inh | Wee1 degr inh | hK5 inh | thrombin 1536 | others
C/C(=N\NC(=O)c1cccc(S(=O)(=O)N2CCOCC2)c1)c1ccco1 | 0 | 0 | 0 | 0 | 0
NC(=O)c1cccnc1OCC(F)(F)F | 0 | 0 | 0 | 0 | 0
CCOc1cccc(C(=O)NNC(=O)CCC(=O)O)c1 | 0 | 0 | 0 | 0 | 0
Cc1cc(/C=C(\C#N)C(=O)NC2CCCCCC2)c(C)n1C | 0 | 0 | 28.2 | 0 | 0 | Wee1 degr conf=0
CS(=O)(=O)Nc1ccc(C(=O)Nc2ccc(S(=O)(=O)N3CCCC3)cc2)cc1 | 0 | 0 | 12.8 | 0 | 0 | Wee1 degr conf=0
COc1ccc(C(=O)NCCCn2ccnc2)cc1[N+](=O)[O-] | 0 | 0 | 18.3 | 0 | 0 | Wee1 degr conf=0
CCOC(=O)C1(Cc2ccccc2)CCN(CC2CC=CCC2)CC1 (stereo not given) | 0 | 0 | 0 | 0 | 0
COc1ccc(C(=O)COc2ccc(C)cc2NC(C)=O)cc1 | 0 | 0 | 0 | 0 | 0
O=C(/C=C/c1ccc(Br)cc1)c1ccc(NC2=NCCCS2)cc1 | 0 | 0 | 12 | 0 | 0 | Wee1 degr conf=0
O=C(NC(=S)Nc1ccc(CN2CCOCC2)cc1)c1ccc2c(c1)OCCO2 | 0 | 0 | 0 | 0 | 0
CCNC(=O)Nc1ccc(-n2nc(C)c(C(=O)OCC)c2C)nc1 | 0 | 0 | 0 | 0 | -
